Reference: ChEMBL document CHEMBL2176991 (J Med Chem, 2012)
pIC50, pKi: −log10 of the molar value. Activity calls are given as the source filed them. The rule behind the calls is not given here. Square brackets hold non-standard residues; d marks the D form. Peptide text beside a SMILES is read from it. * marks the point of attachment. X4 = O=C1OC2(c3ccc(O)cc3Oc3cc(O)ccc32)c2cccc(NC(=S)*)c21; βAla = NCCC(=O)O

Experiments:
Furin = Furin (Homo sapiens, UniProt P09958); experiment: Competitive inhibition of human recombinant furin expressed in Drosophila S2 cells using pyroGlu-Arg-Val-Lys-Arg-methyl-coumaryl-7-amide as substrate at pH 7.5 after 60 mins by spectrofluorometric analysis
Furin, sequence (P09958 whole entry): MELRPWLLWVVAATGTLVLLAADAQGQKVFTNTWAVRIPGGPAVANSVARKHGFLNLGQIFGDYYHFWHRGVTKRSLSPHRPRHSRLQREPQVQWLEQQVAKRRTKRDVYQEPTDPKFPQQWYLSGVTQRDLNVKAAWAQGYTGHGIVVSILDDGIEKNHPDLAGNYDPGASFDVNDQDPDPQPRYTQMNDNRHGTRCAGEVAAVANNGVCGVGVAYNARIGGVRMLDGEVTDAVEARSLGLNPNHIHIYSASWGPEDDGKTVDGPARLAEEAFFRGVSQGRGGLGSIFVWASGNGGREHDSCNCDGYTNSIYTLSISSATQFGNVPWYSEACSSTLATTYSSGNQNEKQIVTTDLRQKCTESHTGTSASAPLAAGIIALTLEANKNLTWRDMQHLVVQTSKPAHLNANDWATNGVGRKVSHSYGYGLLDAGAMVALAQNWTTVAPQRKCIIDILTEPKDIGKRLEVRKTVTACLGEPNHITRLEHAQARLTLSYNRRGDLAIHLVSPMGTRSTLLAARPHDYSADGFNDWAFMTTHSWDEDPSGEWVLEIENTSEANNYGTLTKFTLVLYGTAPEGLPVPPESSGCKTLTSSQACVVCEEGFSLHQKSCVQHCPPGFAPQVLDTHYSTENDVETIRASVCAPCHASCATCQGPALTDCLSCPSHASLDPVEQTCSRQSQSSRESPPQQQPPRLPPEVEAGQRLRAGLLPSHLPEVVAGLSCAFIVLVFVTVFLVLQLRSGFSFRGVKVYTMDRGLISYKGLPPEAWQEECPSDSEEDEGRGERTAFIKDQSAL
How it was run: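 Recombinant soluble human furin from S2 medium, tested in 100 mM Hepes pH 7.5, 1 mM CaCl₂, 1 mM β-mercaptoethanol, 1.8 mg/mL BSA; substrate 100 μM, 37 °C, 60 min, kinetic fluorescence read. Inhibitors added at decreasing concentrations. Ki derived from IC50 by Cheng–Prusoff using Km 4.61 μM; three independent experiments.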

[1] = biological target: T1, Proprotein convertase subtilisin/kexin type 6 (Homo sapiens, UniProt P29122); experiment: Competitive inhibition of human recombinant PACE4 expressed in Drosophila S2 cells using pyroGlu-Arg-Val-Lys-Arg-methyl-coumaryl-7-amide as substrate at pH 6.5 after 60 mins by spectrofluorometric analysis
T1 sequence (P29122 whole entry): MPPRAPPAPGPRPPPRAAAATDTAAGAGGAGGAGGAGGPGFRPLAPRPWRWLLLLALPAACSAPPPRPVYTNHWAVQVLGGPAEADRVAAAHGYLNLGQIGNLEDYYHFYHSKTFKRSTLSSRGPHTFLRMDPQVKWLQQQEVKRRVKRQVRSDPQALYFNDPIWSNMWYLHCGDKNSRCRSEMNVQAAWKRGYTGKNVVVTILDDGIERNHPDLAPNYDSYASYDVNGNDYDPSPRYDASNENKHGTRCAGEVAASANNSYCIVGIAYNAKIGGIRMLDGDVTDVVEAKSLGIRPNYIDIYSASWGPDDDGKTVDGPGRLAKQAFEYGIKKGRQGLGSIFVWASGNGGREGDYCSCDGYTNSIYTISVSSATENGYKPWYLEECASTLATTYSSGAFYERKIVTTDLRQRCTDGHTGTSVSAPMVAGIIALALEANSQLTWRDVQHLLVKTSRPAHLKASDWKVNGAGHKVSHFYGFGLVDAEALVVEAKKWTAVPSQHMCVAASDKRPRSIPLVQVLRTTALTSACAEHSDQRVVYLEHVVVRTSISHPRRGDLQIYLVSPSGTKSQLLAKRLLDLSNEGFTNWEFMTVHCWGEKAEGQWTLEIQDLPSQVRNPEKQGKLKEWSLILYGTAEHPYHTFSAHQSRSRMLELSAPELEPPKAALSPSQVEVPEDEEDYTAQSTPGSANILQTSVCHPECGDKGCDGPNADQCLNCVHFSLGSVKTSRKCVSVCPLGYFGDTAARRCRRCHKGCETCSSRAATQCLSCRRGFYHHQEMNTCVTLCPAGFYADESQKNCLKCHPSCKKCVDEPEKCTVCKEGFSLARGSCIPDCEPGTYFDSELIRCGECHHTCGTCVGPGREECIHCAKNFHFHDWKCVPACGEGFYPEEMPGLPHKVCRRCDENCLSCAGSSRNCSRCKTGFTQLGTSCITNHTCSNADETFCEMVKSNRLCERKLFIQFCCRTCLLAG
How it was run: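 Soluble human PACE4 purified from S2 conditioned medium, assayed in 20 mM Bis-Tris pH 6.5, 1 mM CaCl₂, 1.8 mg/mL BSA with 100 μM substrate, 37 °C, 60 min. Real-time fluorescence read; inhibitors added at decreasing concentrations. Ki from IC50 by Cheng–Prusoff, Km 3.5 μM. Means of three independent experiments.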

DU-145 [2] = experiment: Cytotoxicity against human DU145 cells assessed as growth inhibition after 72 hrs by MTT assay; type: functional, cell-based; conditions: DU-145, 72 h
How it was run: (§1)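 Cells plated in 96-well format: DU145 and PC3 at 1500/well, LNCaP at 2500/well on poly-lysine. After 24 h, medium was changed and peptide added for 72 h in RPMI 1640 (5% FBS for DU145, 10% for LNCaP and PC3). MTT at 1 mg/mL final for 4 h (DU145, LNCaP) or 6 h (PC3). Formazan dissolved in 2-propanol-HCl and signal normalized to vehicle (water, 0.1% DMSO). IC50 from curve fitting.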

[3] = Stability of the compound in presence of aminopeptidase; type: ADME
LNCaP [4] = experiment: Cell cycle arrest in human LNCAP cells assessed as decrease in accumulation at S phase after 96 hrs by propidium iodide staining-based FACS flow cytometric analysis; type: functional
LNCaP [5] = experiment: Cell cycle arrest in human LNCAP cells assessed as accumulation at sub G1 phase at 200 uM after 96 hrs by propidium iodide staining-based FACS flow cytometric analysis (reference value: 0.3 +/- 0.2 %); type: functional
LNCaP [6] = experiment: Cell cycle arrest in human LNCAP cells assessed as accumulation at G2/M phase at 200 uM after 96 hrs by propidium iodide staining-based FACS flow cytometric analysis (reference value: 10.1 +/- […]); type: functional
LNCaP [7] = experiment: Cell cycle arrest in human LNCAP cells assessed as accumulation at S phase at 200 uM after 96 hrs by propidium iodide staining-based FACS flow cytometric analysis (reference value: 15.6 +/- 1.3 %); type: functional
LNCaP [8] = experiment: Cell cycle arrest in human LNCAP cells assessed as accumulation at S phase at 100 uM after 96 hrs by propidium iodide staining-based FACS flow cytometric analysis (reference value: 15.6 +/- 1.3 %); type: functional
LNCaP [9] = experiment: Cell cycle arrest in human LNCAP cells assessed as accumulation at G0/G1 phase after 96 hrs by propidium iodide staining-based FACS flow cytometric analysis
LNCaP [10] = experiment: Cell cycle arrest in human LNCAP cells assessed as accumulation at G0/G1 phase at 100 uM after 96 hrs by propidium iodide staining-based FACS flow cytometric analysis (reference value: 74.3 +/- 0.1 %); type: functional
PC-3 = experiment: Cytotoxicity against human PC3 cells assessed as growth inhibition after 72 hrs by MTT assay; type: functional, cell-based; how it was run: as §1
LNCaP [11] = experiment: Cytotoxicity against human LNCAP cells assessed as growth inhibition after 72 hrs by MTT assay; type: functional, cell-based; how it was run: as §1
Homo sapiens = organism: Homo sapiens; experiment: Selectivity ratio of Ki for human recombinant furin to Ki for human recombinant PACE4
DU-145 [12] = experiment: Cellular uptake in human DU145 cells at 10 uM after 1 hr by propidium iodide staining-based FACS flow cytometric analysis; type: ADME, cell-based; conditions: du-145, 1 h
How it was run: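 DU145 cells (4 × 10⁵) incubated 1 h with 10 μM FITC-labeled peptide in serum-free RPMI, then pelleted and washed twice with 0.05% trypsin for 5 min at 37 °C to strip membrane-bound label. Propidium iodide (10 μg/mL, 2 min) used to exclude cells with damaged membranes. At least 10000 events acquired by FACS; uptake reported as geometric mean fluorescence.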

Structure (SMILES) | pKi (Furin) | pKi [1] | Ratio Ki (Homo sapiens) | further results
CC(=O)N[C@@H](CC(C)C)C(=O)N[C@@H](CC(C)C)C(=O)N[C@@H](CCCN=C(N)N)C(=O)N[C@H](C(=O)N[C@@H](CCCCN)C(=O)N[C@@H](CCCN=C(N)N)C(N)=O)C(C)C | 6.05 | 6.62 | – | –
CC(=O)N[C@@H](CC(C)C)C(=O)N[C@@H](CC(C)C)C(=O)N[C@@H](CC(C)C)C(=O)N[C@@H](CCCN=C(N)N)C(=O)N[C@H](C(=O)N[C@@H](CCCCN)C(=O)N[C@@H](CCCN=C(N)N)C(N)=O)C(C)C | 6.40 | 7.74 | – | –
CC(=O)OCCOCCOCCOCCOCCOCCOCCOCCN[C@@H](CC(C)C)C(=O)N[C@@H](CC(C)C)C(=O)N[C@@H](CC(C)C)C(=O)N[C@@H](CC(C)C)C(=O)N[C@@H](CCCNC(=N)N)C(=O)N[C@H](C(=O)N[C@@H](CCCCN)C(=O)N[C@@H](CCCNC(=N)N)C(N)=O)C(C)C | 6.32 | 7.72 | – | pIC50 (DU-145 [2]): < 3.30
CC(=O)CCCCCCCCN[C@@H](CC(C)C)C(=O)N[C@@H](CC(C)C)C(=O)N[C@@H](CC(C)C)C(=O)N[C@@H](CC(C)C)C(=O)N[C@@H](CCCNC(=N)N)C(=O)N[C@H](C(=O)N[C@@H](CCCCN)C(=O)N[C@@H](CCCNC(=N)N)C(N)=O)C(C)C | 6.30 | 7.64 | – | pIC50 (DU-145 [2]): 4.10
CC(=O)N[C@H](CC(C)C)C(=O)N[C@@H](CC(C)C)C(=O)N[C@@H](CC(C)C)C(=O)N[C@@H](CC(C)C)C(=O)N[C@@H](CCCN=C(N)N)C(=O)N[C@H](C(=O)N[C@@H](CCCCN)C(=O)N[C@@H](CCCN=C(N)N)C(N)=O)C(C)C | – | – | – | Stability [3]: Stable
CC(=O)N[C@H](CC(C)C)C(=O)N[C@@H](CC(C)C)C(=O)N[C@@H](CC(C)C)C(=O)N[C@@H](CC(C)C)C(=O)N[C@@H](CCCNC(=N)N)C(=O)N[C@H](C(=O)N[C@@H](CCCCN)C(=O)N[C@@H](CCCNC(=N)N)C(N)=O)C(C)C | – | – | – | Activity (LNCaP [4]): Dose-dependent effect; Activity (LNCaP [5]): 11.8%; Activity (LNCaP [6]): 8.3%; Activity (LNCaP [7]): 8.4%; Activity (LNCaP [8]): 11.8%; Activity (LNCaP [9]): Dose-dependent effect
CC(=O)N[C@@H](CC(C)C)C(=O)N[C@@H](CC(C)C)C(=O)N[C@@H](CC(C)C)C(=O)N[C@@H](CC(C)C)C(=O)N[C@@H](CCCNC(=N)N)C(=O)N[C@H](C(=O)N[C@@H](CCCCN)C(=O)N[C@@H](CCCNC(=N)N)C(N)=O)C(C)C (Ac-LLLLRVKR-NH2) | – | – | – | Activity (LNCaP [4]): Dose-dependent effect; Activity (LNCaP [7]): 9.3%; Activity (LNCaP [10]): 79.7%; growth inhibition (GI) (PC-3): inactive; Activity (LNCaP [9]): Dose-dependent effect
CC(=O)N[C@@H](CC(C)C)C(=O)N[C@@H](CC(C)C)C(=O)N[C@@H](CC(C)C)C(=O)N[C@@H](CC(C)C)C(=O)N[C@@H](CCCNC(=N)N)C(=O)N[C@H](C(=O)N[C@@H](CCCCN)C(=O)N[C@H](CCCNC(=N)N)C(N)=O)C(C)C (Ac-LLLLRVK[dR]-NH2) | – | – | – | pIC50 (LNCaP [11]): 3.41; pIC50 (DU-145 [2]): 3.36
C[C@H](N)C(=O)N[C@@H](CCCCN)C(=O)N[C@@H](CCCNC(=N)N)C(=O)N[C@@H](CCCNC(=N)N)C(=O)N[C@H](C(=O)N[C@@H](CCCCN)C(=O)N[C@@H](CCCNC(=N)N)C(=O)O)[C@@H](C)O (H-AKRRTKR-OH) | – | 9.40 | 4.2 | –
N=C(N)NCCC[C@H](NC(=O)[C@H](CCCCN)NC(=O)[C@H](CO)NC(=O)[C@H](CCCNC(=N)N)NC(=O)[C@H](CCC(=O)O)NC(=O)[C@H](CCCCN)NC(=O)[C@@H](N)CCC(=O)O)C(=O)O (H-EKERSKR-OH) | – | – | 1.3 | –
NCCCC[C@H](NC(=O)[C@H](CCCCN)NC(=O)[C@H](CCCN=C(N)N)NC(=O)[C@H](CC(=O)O)NC(=O)[C@H](Cc1ccccc1)NC(=O)CN)C(=O)N[C@@H](CCCN=C(N)N)C(=O)O (H-GFDRKKR-OH) | < 6.00 | < 6.00 | – | –
N=C(N)NCCC[C@H](NC(=O)[C@H](CCCCN)NC(=O)[C@H](CCCCN)NC(=O)[C@H](CCCNC(=N)N)NC(=O)[C@H](CC(=O)O)NC(=O)[C@H](Cc1ccccc1)NC(=O)CN)C(=O)O (H-GFDRKKR-OH) | – | – | 1 | –
CC(C)C[C@H](NC(=O)[C@@H](N)CC(C)C)C(=O)N[C@@H](CCCNC(=N)N)C(=O)N[C@@H](CCCNC(=N)N)C(=O)N[C@@H](C)C(=O)N[C@@H](CCCCN)C(=O)N[C@@H](CCCNC(=N)N)C(=O)O (H-LLRRAKR-OH) | – | 9.47 | 36 | –
CC(C)C[C@H](N)C(=O)N[C@@H](CCCN=C(N)N)C(=O)N[C@@H](CCCN=C(N)N)C(=O)N[C@@H](CCCN=C(N)N)C(=O)N[C@H](C(=O)N[C@@H](CCCCN)C(=O)N[C@@H](CCCN=C(N)N)C(=O)O)C(C)C (H-LRRRVKR-OH) | 8.05 | 8.15 | – | –
CC(C)C[C@H](N)C(=O)N[C@@H](CCCNC(=N)N)C(=O)N[C@@H](CCCNC(=N)N)C(=O)N[C@@H](CCCNC(=N)N)C(=O)N[C@H](C(=O)N[C@@H](CCCCN)C(=O)N[C@@H](CCCNC(=N)N)C(=O)O)C(C)C (H-LRRRVKR-OH) | – | – | 1.3 | –
CC(C)[C@H](N)C(=O)N[C@@H](CCCCN)C(=O)N[C@@H](CCCCN)C(=O)N[C@@H](CCCNC(=N)N)C(=O)N[C@H](C(=O)N[C@@H](CCCCN)C(=O)N[C@@H](CCCNC(=N)N)C(=O)O)[C@@H](C)O (H-VKKRTKR-OH) | – | – | 2.2 | –
CC(C)[C@H](N)C(=O)N[C@@H](CCCCN)C(=O)N[C@@H](CCCN=C(N)N)C(=O)N[C@@H](CCCN=C(N)N)C(=O)N[C@H](C(=O)N[C@@H](CCCCN)C(=O)N[C@@H](CCCN=C(N)N)C(=O)O)C(C)C (H-VKRRVKR-OH) | – | 8.70 | – | –
CC(C)[C@H](N)C(=O)N[C@@H](CCCCN)C(=O)N[C@@H](CCCNC(=N)N)C(=O)N[C@@H](CCCNC(=N)N)C(=O)N[C@H](C(=O)N[C@@H](CCCCN)C(=O)N[C@@H](CCCNC(=N)N)C(=O)O)C(C)C (H-VKRRVKR-OH) | – | – | 2.7 | –
CC(C)C[C@H](NC(=O)CCNC(=S)Nc1cccc2c1C(=O)OC21c2ccc(O)cc2Oc2cc(O)ccc21)C(=O)N[C@@H](CC(C)C)C(=O)N[C@@H](CC(C)C)C(=O)N[C@@H](CC(C)C)C(=O)N[C@@H](CCCNC(=N)N)C(=O)N[C@H](C(=O)N[C@@H](CCCCN)C(=O)N[C@@H](CCCNC(=N)N)C(N)=O)C(C)C ({X4-βAla}-LLLLRVKR-NH2) | – | – | – | Drug uptake (DU-145 [12]): Active
